Laboratory results from article PMC10774712 (RSC Advances, 2024).
“Also recorded” adds a separate entry of the source.

Columns and labels:
NCI 60 cancer cell lines = assay: NCI 60 cell panel anti-proliferative assay; format: cell-based, human; settings: 10 μM single dose
HOP-92 = assay: NCI 60 SRB assay; format: cell-based; settings: Homo sapiens, HOP-92, read-out: growth inhibition
P-glycoprotein = assay: Quantitative real time PCR for P-glycoprotein; format: cell-based; settings: MDA-MB-468/ADR cells, 72 h, in comparison to the control (1)
Procedure, shortened: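 P-gp gene expression measured by real-time RT-PCR in 1 × 10⁵ MDA-MB-468 cells. Cells exposed to test compound at 0.125, 0.250, 0.500 and 1.000 μM for 72 h. Expression reported as fold change relative to untreated control, set at 1.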

MDA-MB-468 cells [1] = assay: Annexin-V-FITC/PI apoptosis assay; format: cell-based
Procedure, shortened: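 MDA-MB-468 cells seeded at 4 × 10⁶ per T75 flask and exposed to test compound for 24 and 48 h, with a DMSO control. Cells trypsinised; 0.5 × 10⁶ cells washed twice in PBS and stained with 5 μl annexin V-FITC plus 5 μl PI in 1× binding buffer, 15 min, room temperature, dark. Read by flow cytometry; early, late and total apoptotic fractions scored.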

MDA-MB-468 cells [2] = assay: Cell cycle analysis; format: cell-based; settings: for cell cycle arrest (in words): MDA-MB-468
Procedure, shortened: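 Cells plated at 4 × 10⁶ per T75 flask and treated with test compound for 24 and 48 h. Harvested by trypsinisation, washed in PBS and fixed in ice-cold absolute alcohol. DNA stained with a commercial cell-cycle DNA reagent kit per the maker's instructions. Phase distribution determined by flow cytometry.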

DOX/MDA-MB-468 cells = assay: MTT cytotoxicity in drug-resistant DOX/MDA-MB-468 cell line; format: cell-based; settings: read-out: IC50 DOX/MDA-MB-468, drug-resistant DOX/MDA-MB-468 cells
EGFR tyrosine kinase = EGFR tyrosine kinase (Homo sapiens, UniProt P00533); assay: In vitro EGFR tyrosine kinase activity; format: biochemical; settings: read-out: EGFR ± SD IC50
male Wistar rats = assay: Toxicological study / calculation of LD50; format: in vivo, rat
Procedure, shortened: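 Adult male Wistar rats, 200 ± 20 g, acclimatised 7 days at 22 ± 3 °C under a natural light cycle and fasted 18 h before dosing. Single dose of test compound in 0.5 mL DMSO. Five dose levels given to groups of five rats.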

| Molecule | antiproliferative activity (in words) (NCI 60 cancer cell lines; most of the cancer cell lines) | inhibition at 10 µM (HOP-92) [%] | MDA-MB-468 P-glycoprotein fold change (P-glycoprotein) [fold] | apoptosis induction (in words) (MDA-MB-468 cells [1]; MDA-MB-468) | late cellular apoptosis (MDA-MB-468 cells [1]; MDA-MB-468, IC50 of compound, DMSO control 0.27%) [%] | early/primary apoptosis (MDA-MB-468 cells [1]; MDA-MB-468, IC50 of compound, DMSO control 0.39%, lower right quadrant) [%] | total apoptosis (MDA-MB-468 cells [1]; MDA-MB-468, IC50 of compound, DMSO control 2.09%) [%] | late apoptosis (MDA-MB-468 cells [1]; MDA-MB-468, IC50 of compound, control 0.25%, upper right quadrant) [%] | cell cycle arrest (in words) (MDA-MB-468 cells [2]) | cells in S phase (%DIP S) (MDA-MB-468 cells [2]; MDA-MB-468, compound at its IC50, control 22.98%) [%] | cells in G1 phase (%DIP G1) (MDA-MB-468 cells [2]; MDA-MB-468, compound at its IC50, control 52.76%) [%] | cell cycle arrest (in words) (MDA-MB-468 cells [2]; listed as 16a) | IC50 (DOX/MDA-MB-468 cells) [nM] | IC50 (EGFR tyrosine kinase) [nM] | time to death (male Wistar rats; 1000 mg kg^−1) [days] | toxic signs (male Wistar rats; 1000 mg kg^−1, after intraperitoneal injection) | effect on the animals (male Wistar rats; doses 55, 90 and 100 mg kg^−1) | cell growth inhibition (NCI 60 cancer cell lines; some melanoma, ovarian, renal and breast cancer cell lines) |
| --- | --- | --- | --- | --- | --- | --- | --- | --- | --- | --- | --- | --- | --- | --- | --- | --- | --- | --- |
| CSc1nc(-c2ccc(Cl)cc2)c2c(NC(=O)c3ccccc3)nnc-2[nH]1 [Compound 6, N-(4-(4-Chlorophenyl)-6-(methylthio)-7H-pyrazolo[3,4-d]pyrimidin-3-yl)benzamide] | poor antiproliferative activity | > 100 |  |  |  |  |  |  |  |  |  |  |  |  |  |  |  |  |
| Ethyl 1-(3-benzamido-4-(4-chlorophenyl)-7H-pyrazolo[3,4-d]pyrimidin-6-yl)-5-(2,4-dichlorophenyl)-3-oxo-2,3-dihydro-1H-pyrazole-4-carboxylate [Compound 16] |  |  | 0.449 | increased the percentage of apoptotic cells in a time-dependent manner | 54.61 | 18.08 | 46.59 | 31.47 | cell cycle arrest at the S phase; also recorded: G1 and S phases arrest pattern | 28.16 | 57.41 | induce cell cycle arrest with concurrent increase in G1 and S population | 844 | 34 ± 2 | ≤ 7 | abdominal muscle contractions and ataxia signs | does not produce any significant effect |  |
| N-(4-(4-Chlorophenyl)-6-(4-cyano-5-(2,4-dichlorophenyl)-3-oxo-2,3-dihydro-1H-pyrazol-1-yl)-7H-pyrazolo[3,4-d]pyrimidin-3-yl)benzamide [Compound 15] |  |  | 0.301 |  |  |  |  |  |  |  |  |  | 267 | 135 ± 6 |  |  |  | above 100% |
